Compounds with a hit are over-represented: about 1.7% of the library has one in this group of screens.
RanGTP-Impb inh: inhibitors of RanGTP-importin-beta interaction, primary screen, biochemical, FRET, CFP-Ran, YFP-importin-beta, homogeneous; cell-free CFP-Ran/YFP-importin-beta FRET ratio; inhibition, % (concentration not given with the values); 300,000 compounds, 1.1% hits;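 active means more than half of the replicate wells show a fall in the fluorescence ratio signal beyond about 16%, limit read from the data, passing the limit was not always enough; inconclusive means exactly half of the replicate wells pass the set limit; inactive means fewer than half of replicates pass the limit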
Vif inh: inhibitors of HIV Vif; HEK293T cells, Vif self-association by quenched fluorescence, imaging, 24 h; inhibition, % at 7.49 µM; 340,000 compounds, 0.35% hits; in the data active means inhibition above about 50%, passing the limit was not always enough; inconclusive means no clear call, values can overlap the other calls; inactive means below about 31%
Runt-CBFb FRET: inhibitors of human RUNX1 Runt domain binding to CBFb. inhibition, % at 20 µM. AID 1496. 220,000 compounds, 0.46% hits. Cerulean-Runt/Venus-CBFb FRET ratio 530/480, 1 h;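 active means inhibition over about 50% at 20 µM in the single-dose screen, limit read from the data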
Target sequence (Q01196 whole entry, looked up, the tested form may be a part): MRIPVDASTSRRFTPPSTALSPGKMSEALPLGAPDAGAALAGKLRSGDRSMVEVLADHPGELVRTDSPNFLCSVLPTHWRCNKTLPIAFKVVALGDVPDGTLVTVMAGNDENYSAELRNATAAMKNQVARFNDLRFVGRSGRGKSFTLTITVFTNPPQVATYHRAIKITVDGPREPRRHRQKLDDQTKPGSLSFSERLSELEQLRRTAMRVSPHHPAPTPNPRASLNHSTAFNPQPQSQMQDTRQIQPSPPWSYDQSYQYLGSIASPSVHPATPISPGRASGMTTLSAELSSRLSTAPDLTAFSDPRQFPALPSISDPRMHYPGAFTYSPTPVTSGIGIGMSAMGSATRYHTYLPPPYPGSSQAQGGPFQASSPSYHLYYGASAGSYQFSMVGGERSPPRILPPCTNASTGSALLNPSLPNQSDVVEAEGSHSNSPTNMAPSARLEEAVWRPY
Target sequence (Q13951 whole entry, looked up, the tested form may be a part): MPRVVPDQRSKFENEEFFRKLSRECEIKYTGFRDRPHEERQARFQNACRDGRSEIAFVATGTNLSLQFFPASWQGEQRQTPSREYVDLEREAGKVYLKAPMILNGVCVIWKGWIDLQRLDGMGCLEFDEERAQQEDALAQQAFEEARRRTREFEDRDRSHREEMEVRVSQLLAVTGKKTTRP
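Assay system: Cerulean-tagged RUNX1 Runt domain (FRET donor) fusion protein / Amount: 100 nM each of Venus-CBFb and Cerulean-Runt domain / Medium: Tris buffer pH 7.5 with salts and BSA / Also added: Venus-CBFb 100 nM / Schedule: 1 h complex formation plus 1 h compound treatment, room temperature / Signal: FRET fluorescence / Read-out: loss of energy transfer signal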
Runt-SMMHC FRET: blocks binding of human RUNX1 Runt domain to CBFb-SMMHC. Q01196+Q13951. Cerulean-Runt/Venus-CBFb-SMMHC FRET ratio 530/480, 1 h. 220,000 compounds, 0.74% hits. AID 1434. inhibition, % at 20 µM;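 active means mean inhibition across duplicate retests at 20 µM reaching about 50%, limit read from the data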;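 further: inhibitors lower the FRET ratio by blocking Runt binding to CBFb-SMMHC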
Rce1 inhib: inhibitors of yeast Ras-converting enzyme; Q03530; calls only; yeast membranes, quenched prenylated peptide cleavage fluorescence; 290,000 compounds, 0.27% hits;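 active means fall in fluorescence gain of 50% or more versus controls, with final raw signal at or below 3038400; inconclusive means same 50% fall but final raw signal above 3038400; inactive means fall in fluorescence gain under 50%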
Large screens that a line does not name were inactive.

CCNc1c(NC(=O)C2CCC(C)CC2)c(=O)oc2ccccc12 (stereo unspecified)	none (no result: Runt-CBFb FRET, Runt-SMMHC FRET)
Nc1nc2c(nc(SCc3ccccc3Br)n2[C@@H]2O[C@H](CO)[C@@H](O)[C@H]2O)c(=O)[nH]1	none (no result: Runt-CBFb FRET, Runt-SMMHC FRET)
Cc1nc2c(C(=O)N3CCCCC3)cnn2c(C)c1Cc1ccccc1F	none
CCc1ccc(NC(=S)/N=C(\N)Nc2nc(C)c3cc(CC)ccc3n2)cc1	RanGTP-Impb inh inconclusive
Cc1ccc2nc3c(cc(C(=O)NCCN4CCOCC4)c(=N)n3CCCN3CCOCC3)c(=O)n2c1	RanGTP-Impb inh 143 (no result: Runt-CBFb FRET, Runt-SMMHC FRET)
COc1ccc(-c2cc(-c3ccco3)[nH]c(=O)c2C#N)cc1	Runt-SMMHC FRET 85.5
COc1ccccc1-c1coc2c(CN3CCN(CCO)CC3)c(O)ccc2c1=O	none (no result: Runt-CBFb FRET, Runt-SMMHC FRET)
O=S(=O)(Nc1ccc(-c2cn3c(n2)SCC3)cc1)c1ccccc1F	none (no result: Runt-CBFb FRET, Runt-SMMHC FRET)
CCCn1c(=N)c(S(=O)(=O)c2ccc(F)cc2)cc2c(=O)n3cccc(C)c3nc21	RanGTP-Impb inh 144.4 (no result: Runt-CBFb FRET, Runt-SMMHC FRET)
COc1ccc(CCNC(=O)c2cc3c(=O)n4cccc(C)c4nc3n(CC3CCCO3)c2=N)cc1 (stereo unspecified)	none (no result: Runt-CBFb FRET, Runt-SMMHC FRET)
O=[N+]([O-])c1ccc(Sc2cccc[n+]2[O-])c2nonc12	Vif inh 76.9
CCN1CCN(c2nc3ccccn3c(=O)c2/C=C(\C#N)S(=O)(=O)c2ccccc2)CC1	RanGTP-Impb inh 76.8
COCCCN1C2=C(C(=O)CC(C)(C)C2)C(c2ccc(O)c(OC)c2)C2=C1CC(C)(C)CC2=O	none (no result: Runt-CBFb FRET, Runt-SMMHC FRET)
CCc1ccc2nc3nc(C)cc(C)c3c(N)c2c1	RanGTP-Impb inh 149 (no result: Vif inh)
COC(=O)\C(C(C)=O)=C(/C=C/C=C/N(C)C)N(C)C	Vif inh 61.6
CCc1nc2c(OCc3cc(Cl)cc(Cl)c3)cccn2c1N(C=O)Cc1ccccc1	none (no result: RanGTP-Impb inh, Runt-CBFb FRET, Runt-SMMHC FRET, Rce1 inhib)
Cc1ccccc1OCC(=O)NCCCNC(=O)c1ccncc1	none (no result: Runt-CBFb FRET, Runt-SMMHC FRET)
CC(C)c1ccc(NC(=O)C2(C)Cc3c(-c4ccc(C(N)=O)cc4)ccnc3O2)cc1 (stereo unspecified)	none (no result: RanGTP-Impb inh, Runt-CBFb FRET, Runt-SMMHC FRET, Rce1 inhib)
O=C(NC1CCCCC1)C(c1ccc(Cl)cc1)N(C(=O)c1ccccn1)c1cccnc1 (stereo unspecified)	none (no result: Vif inh, Runt-CBFb FRET, Runt-SMMHC FRET)
COc1cc(NS(=O)(=O)c2ccc(N/C=C\C(=O)c3ccc(C)cc3)cc2)nc(OC)n1	RanGTP-Impb inh inconclusive (no result: Runt-CBFb FRET, Runt-SMMHC FRET)
O=C(/C=C\Nc1ccc2c(c1)OCO2)c1cccs1	Vif inh 66.2
Cc1cccc2sc(N(CCN(C)C)C(=O)c3ccc4ccccc4c3)nc12	Rce1 inhib active (no result: Runt-CBFb FRET, Runt-SMMHC FRET)
Cn1c(=O)[nH]c(=O)c2c1nc(SCCN1CCCCC1)n2Cc1ccccc1	none
CCOc1ccc(S(=O)(=O)NCCC(=O)NCc2cccnc2)cc1	none (no result: Runt-CBFb FRET, Runt-SMMHC FRET)
Cc1cccc(S(=O)(=O)C(C#N)c2nc3ccccc3nc2N2CCCC2)c1 (stereo unspecified)	none
CCOC(=O)N1CCc2c(sc(NC(C)=O)c2C(N)=O)C1	none (no result: Runt-CBFb FRET, Runt-SMMHC FRET)
Cc1ccc2nc(NCCCN3CCOCC3)c(C=NCCCN3CCOCC3)c(=O)n2c1	RanGTP-Impb inh 39, Runt-CBFb FRET 76, Runt-SMMHC FRET 66
Cc1cc(=O)oc2c(CN(C)Cc3ccccc3)c(O)ccc12	Runt-SMMHC FRET 82, Rce1 inhib inconclusive
O=C(C1CCC(=O)N(C2CC2)C1)N1CCN(c2ccccc2Cl)CC1 (stereo unspecified)	Rce1 inhib active (no result: Runt-CBFb FRET, Runt-SMMHC FRET)
COc1ccc(C2C(C(=O)c3cccs3)=C(O)C(=O)N2c2nncs2)cc1 (stereo unspecified)	Runt-SMMHC FRET 103
Cc1cc(C(=O)NCCN2CCOCC2)c2ccccc2n1	none (no result: RanGTP-Impb inh, Runt-CBFb FRET, Runt-SMMHC FRET, Rce1 inhib)
Cc1ccnc(NC(=O)CCCOc2cc(=O)n(C)c3ccccc23)c1	Vif inh 97
COc1cccc2c(=O)c(C(=O)O)c[nH]c12	Rce1 inhib active
Cc1c(Cl)cccc1NC(=S)N1CCN(Cc2ccc3c(c2)OCO3)CC1	Vif inh 53.1 (no result: Rce1 inhib)
COc1ccc(N2CCN(c3ncnc4c3[nH]c3ccccc34)CC2)cc1	RanGTP-Impb inh 19
COc1ccc2nc(NN=C(C)c3ccccn3)cc(C)c2c1	none (no result: RanGTP-Impb inh, Runt-CBFb FRET, Runt-SMMHC FRET, Rce1 inhib)
CC(NC(=O)OCc1ccccc1)C(=O)Oc1cc2oc(=O)cc(-c3ccccc3)c2cc1Cl (stereo unspecified)	Runt-SMMHC FRET 60.1
N#C/C(=C\c1c(Cl)cccc1Cl)c1nc2ccccc2o1	none
O=C(CC1(O)C(=O)N(C/C=C/c2ccccc2)c2ccccc21)c1ccccn1 (stereo unspecified)	Rce1 inhib active
NS(=O)(=O)c1ccc(NC(=S)NC2CCCCCC2)cc1	none
COc1ccc(C2C3=C(CC(C)(C)CC3=O)N(CCN3CCOCC3)C3=C2C(=O)CC(C)(C)C3)cc1	RanGTP-Impb inh 71, Runt-CBFb FRET 91, Runt-SMMHC FRET 81
CC(=O)N=c1c(C#N)cc2c(=O)n3cccc(C)c3nc2n1Cc1ccco1	RanGTP-Impb inh 80, Runt-SMMHC FRET 88
Cc1ccc(NC(=O)N2CCCC2C(=O)NCc2ccc(Cl)cc2)cc1 (stereo unspecified)	none (no result: Runt-CBFb FRET, Runt-SMMHC FRET)
Cn1cc(CN2CCC[C@H]2CO)c(-c2cccc(Cl)c2)n1	RanGTP-Impb inh 110.4
CCn1c(SCC(=O)NCc2ccco2)nnc1-c1ccncc1	none (no result: Vif inh)
N#Cc1c(-c2ccccc2)c(C#N)c2nc3ccccc3n2c1N	Runt-CBFb FRET 82, Runt-SMMHC FRET 94
COc1ccc(OC(F)(F)F)cc1CC1(C)C(=O)Nc2ccc(-c3ccsc3)cc21 (stereo unspecified)	none (no result: RanGTP-Impb inh, Runt-CBFb FRET, Runt-SMMHC FRET, Rce1 inhib)
